Source: paper PMC11047177 (ESMO Open, 2024)
“Also recorded” adds a separate entry of the source.

Tests used:
[1] = Phase I study NCT03854227: DLTs and adverse events; type: in vivo, human
Outline: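 Open-label, multicentre first-in-human trial in adults (ECOG 0–1) with advanced or metastatic tumours. Oral test compound, q.d. or b.i.d., on an empty stomach in continuous 28-day cycles. Part 1 started at 0.5 mg q.d., with escalation guided by a two-parameter Bayesian logistic regression model on cycle 1 DLTs. Part 2 ran at 6 mg q.d. AEs were graded by CTCAE 5.0 and summarised descriptively by dose level.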

[2] = tested on: SW1990 and A427 xenograft; test: Preclinical mouse xenograft models; type: in vivo; conditions: corresponding to a 70% (or greater) inhibition of plasma SDMA; data not shown

Structure (SMILES): Cc1ncnc2c1ccn2[C@@H]1C[C@H](Oc2cc(C(F)F)c(F)c3c2CNCC3)[C@@H](O)[C@H]1O [PF-06939999]
- TRAE dysgeusia, any grade ([1]; part 1 + part 2, N=54): 22%
- TRAE fatigue, any grade ([1]; part 1 + part 2, N=54): 28%
- TRAE nausea, any grade ([1]; part 1 + part 2, N=54): 32%
- TRAE thrombocytopenia, any grade ([1]; part 1 + part 2, N=54): 41%
- DLT ([1]; part 1, 0.5 mg b.i.d., N=1): 0 n (%)
- Grade ≥3 TRAE Anemia ([1]; part 1, 0.5 mg b.i.d., N=1): 0 n (%)
- Grade ≥3 TRAE Fatigue ([1]; part 1, 0.5 mg b.i.d., N=1): 0 n (%)
- Grade ≥3 TRAE Lymphocyte count decreased ([1]; part 1, 0.5 mg b.i.d., N=1): 0 n (%)
- Grade ≥3 TRAE Muscular weakness ([1]; part 1, 0.5 mg b.i.d., N=1): 0 n (%)
- Grade ≥3 TRAE Neutropenia ([1]; part 1, 0.5 mg b.i.d., N=1): 0 n (%)
- Grade ≥3 TRAE Thrombocytopenia ([1]; part 1, 0.5 mg b.i.d., N=1): 0 n (%)
- DLT ([1]; part 1, 0.5 mg q.d., N=1): 0 n (%)
- Grade ≥3 TRAE Anemia ([1]; part 1, 0.5 mg q.d., N=1): 0 n (%)
- Grade ≥3 TRAE Fatigue ([1]; part 1, 0.5 mg q.d., N=1): 0 n (%)
- Grade ≥3 TRAE Lymphocyte count decreased ([1]; part 1, 0.5 mg q.d., N=1): 0 n (%)
- Grade ≥3 TRAE Muscular weakness ([1]; part 1, 0.5 mg q.d., N=1): 0 n (%)
- Grade ≥3 TRAE Neutropenia ([1]; part 1, 0.5 mg q.d., N=1): 0 n (%)
- Grade ≥3 TRAE Thrombocytopenia ([1]; part 1, 0.5 mg q.d., N=1): 0 n (%)
- DLT ([1]; part 1, 1 mg b.i.d., N=2): 0 n (%)
- Grade ≥3 TRAE Anemia ([1]; part 1, 1 mg b.i.d., N=2): 1 (50) n (%)
- Grade ≥3 TRAE Fatigue ([1]; part 1, 1 mg b.i.d., N=2): 0 n (%)
- Grade ≥3 TRAE Lymphocyte count decreased ([1]; part 1, 1 mg b.i.d., N=2): 0 n (%)
- Grade ≥3 TRAE Muscular weakness ([1]; part 1, 1 mg b.i.d., N=2): 0 n (%)
- Grade ≥3 TRAE Neutropenia ([1]; part 1, 1 mg b.i.d., N=2): 0 n (%)
- Grade ≥3 TRAE Thrombocytopenia ([1]; part 1, 1 mg b.i.d., N=2): 0 n (%)
- DLT ([1]; part 1, 2 mg b.i.d., N=2): 0 n (%)
- Grade ≥3 TRAE Anemia ([1]; part 1, 2 mg b.i.d., N=3): 0 n (%)
- Grade ≥3 TRAE Fatigue ([1]; part 1, 2 mg b.i.d., N=3): 0 n (%)
- Grade ≥3 TRAE Lymphocyte count decreased ([1]; part 1, 2 mg b.i.d., N=3): 0 n (%)
- Grade ≥3 TRAE Muscular weakness ([1]; part 1, 2 mg b.i.d., N=3): 0 n (%)
- Grade ≥3 TRAE Neutropenia ([1]; part 1, 2 mg b.i.d., N=3): 0 n (%)
- Grade ≥3 TRAE Thrombocytopenia ([1]; part 1, 2 mg b.i.d., N=3): 1 (33) n (%)
- DLT ([1]; part 1, 4 mg b.i.d., N=3): 0 n (%)
- Grade ≥3 TRAE Anemia ([1]; part 1, 4 mg b.i.d., N=3): 1 (33) n (%)
- Grade ≥3 TRAE Fatigue ([1]; part 1, 4 mg b.i.d., N=3): 1 (33) n (%)
- Grade ≥3 TRAE Lymphocyte count decreased ([1]; part 1, 4 mg b.i.d., N=3): 0 n (%)
- Grade ≥3 TRAE Muscular weakness ([1]; part 1, 4 mg b.i.d., N=3): 0 n (%)
- Grade ≥3 TRAE Neutropenia ([1]; part 1, 4 mg b.i.d., N=3): 0 n (%)
- Grade ≥3 TRAE Thrombocytopenia ([1]; part 1, 4 mg b.i.d., N=3): 1 (33) n (%)
- DLT ([1]; part 1, 4 mg q.d., N=4): 0 n (%)
- Grade ≥3 TRAE Anemia ([1]; part 1, 4 mg q.d., N=5): 2 (40) n (%)
- Grade ≥3 TRAE Fatigue ([1]; part 1, 4 mg q.d., N=5): 0 n (%)
- Grade ≥3 TRAE Lymphocyte count decreased ([1]; part 1, 4 mg q.d., N=5): 0 n (%)
- Grade ≥3 TRAE Muscular weakness ([1]; part 1, 4 mg q.d., N=5): 1 (20) n (%)
- Grade ≥3 TRAE Neutropenia ([1]; part 1, 4 mg q.d., N=5): 0 n (%)
- Grade ≥3 TRAE Thrombocytopenia ([1]; part 1, 4 mg q.d., N=5): 0 n (%)
- DLT thrombocytopenia, number of patients ([1]; part 1, 6 mg b.i.d.): 2 n
- DLT ([1]; part 1, 6 mg b.i.d., N=2): 2 (100) n (%)
- Grade ≥3 TRAE Anemia ([1]; part 1, 6 mg b.i.d., N=4): 1 (25) n (%)
- Grade ≥3 TRAE Fatigue ([1]; part 1, 6 mg b.i.d., N=4): 0 n (%)
- Grade ≥3 TRAE Lymphocyte count decreased ([1]; part 1, 6 mg b.i.d., N=4): 0 n (%)
- Grade ≥3 TRAE Muscular weakness ([1]; part 1, 6 mg b.i.d., N=4): 0 n (%)
- Grade ≥3 TRAE Neutropenia ([1]; part 1, 6 mg b.i.d., N=4): 0 n (%)
- Grade ≥3 TRAE Thrombocytopenia ([1]; part 1, 6 mg b.i.d., N=4): 2 (50) n (%)
- DLT (grade 3) neutropenia, number of patients ([1]; part 1, 6 mg q.d.): 1 n
- DLT ([1]; part 1, 6 mg q.d., N=6): 1 (17) n (%)
- Grade ≥3 TRAE Anemia ([1]; part 1, 6 mg q.d., N=6): 2 (33) n (%)
- Grade ≥3 TRAE Fatigue ([1]; part 1, 6 mg q.d., N=6): 1 (17) n (%)
- Grade ≥3 TRAE Lymphocyte count decreased ([1]; part 1, 6 mg q.d., N=6): 0 n (%)
- Grade ≥3 TRAE Muscular weakness ([1]; part 1, 6 mg q.d., N=6): 0 n (%)
- Grade ≥3 TRAE Neutropenia ([1]; part 1, 6 mg q.d., N=6): 1 (17) n (%)
- Grade ≥3 TRAE Thrombocytopenia ([1]; part 1, 6 mg q.d., N=6): 0 n (%)
- DLT (grade 3) anemia, number of patients ([1]; part 1, 8 mg q.d.): 1 n
- DLT ([1]; part 1, 8 mg q.d., N=3): 1 (33) n (%)
- Grade ≥3 TRAE Anemia ([1]; part 1, 8 mg q.d., N=3): 1 (33) n (%)
- Grade ≥3 TRAE Fatigue ([1]; part 1, 8 mg q.d., N=3): 0 n (%)
- Grade ≥3 TRAE Lymphocyte count decreased ([1]; part 1, 8 mg q.d., N=3): 1 (33) n (%)
- Grade ≥3 TRAE Muscular weakness ([1]; part 1, 8 mg q.d., N=3): 0 n (%)
- Grade ≥3 TRAE Neutropenia ([1]; part 1, 8 mg q.d., N=3): 0 n (%)
- Grade ≥3 TRAE Thrombocytopenia ([1]; part 1, 8 mg q.d., N=3): 2 (67) n (%)
- Patients reporting DLTs ([1]; part 1, 4 of 24 DLT-assessable patients): 17%
- DLT grade 3 thrombocytopenia, number of patients ([1]; part 1, 6-mg b.i.d. cohort): 1 n
- DLT grade 4 thrombocytopenia, number of patients ([1]; part 1, 6-mg b.i.d. cohort): 1 n
- DLT ([1]; part 1, Total, N=24): 4 (17) n (%)
- Grade ≥3 TRAE Fatigue ([1]; part 1, Total, N=28): 2 (7) n (%)
- Grade ≥3 TRAE Lymphocyte count decreased ([1]; part 1, Total, N=28): 1 (4) n (%)
- Grade ≥3 TRAE Muscular weakness ([1]; part 1, Total, N=28): 1 (4) n (%)
- Grade ≥3 TRAE Neutropenia ([1]; part 1, Total, N=28): 1 (4) n (%)
- Grade ≥3 TRAE Thrombocytopenia ([1]; part 1, Total, N=28): 6 (21) n (%)
- Maximum tolerated dose (MTD) ([1]; part 1 dose escalation, 0.5 mg q.d. to 6 mg b.i.d.): No MTD was determined; also recorded: MTD was not identified
- Dose reduction due to thrombocytopenia, patients ([1]; part 2, 6 mg q.d., 4 patients): 15%
- Dose reduction due to anemia, patients ([1]; part 2, 6 mg q.d., 5 patients): 19%
- Patients with ≥1 dose reduction due to AEs ([1]; part 2, 6 mg q.d., eight patients): 31%
- Tumor growth inhibition [2]: ~100%
